In brackets after ≈: the same amount, converted by molar mass.
Columns and labels:
[1] = Clearance in Sprague-Dawley rat at 0.5 mg/kg, iv by LC-MS/MS analysis; format: ADME, organism-based; conditions: in vivo
Procedure, shortened: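 Rat PK with IV and PO dosing, n=3. The usual doses were 0.5 mg/kg IV and 2.5 mg/kg PO in 20% HP-β-CD. One compound was instead given at 0.1 mg/kg IV and 0.5 mg/kg PO.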

[2] = AUC (infinity) in dog at 0.1 mg/kg, iv by LC-MS/MS analysis; format: ADME, organism-based, Canis lupus familiaris; set-up: time infinity, route intravenous, dose 0.1 mg/kg; conditions: in vivo
[3] = Protein binding in human plasma assessed as unbound fraction at 0.5 uM after 6 hrs by equilibrium dialysis method; format: ADME, cell-free
[4] = Half life in Sprague-Dawley rat at 0.5 mg/kg, iv or 2.5 mg/kg, po using 1:1 PEG-400/water formulation by LC-MS/MS analysis; format: ADME, organism-based; conditions: in vivo
Procedure, shortened: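 Rats dosed 0.5 mg/kg i.v. and 2.5 mg/kg p.o., n=3 ± SD. Default vehicle is 20% HP-β-CD; one PK set used 1:1 PEG400/water and another 30% SBE-β-CD.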

[5] = Toxicity in Sprague-Dawley rat assessed as change in behavior at 500 mg/kg/day, po administered as nanosuspension measured after 2 days; format: organism-based; conditions: in vivo, 48 h, time 2 day
Procedure, shortened: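 Repeated daily oral dosing of a nanosuspension to rats for 14 days, with 500 mg/kg/day as the high dose. Clinical observations were recorded, and animals were moved to individual caging on Day 6.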

[6] = Half life in monkey at 0.5 mg/kg, po by LC-MS/MS analysis; format: ADME, organism-based, Macaca mulatta; conditions: rhesus monkey, in vivo
[7] = AUC (0 to 24 hrs) in Sprague-Dawley rat at 1000 mg/kg, po administered via gavage after 24 hrs using HPMC formulation by LC-MS/MS analysis; format: ADME, organism-based; set-up: route oral, dose 1000 mg/kg, time <=24; conditions: in vivo
[8] = Displacement of 3-[3H] 1-(azetidin-1-yl)-2-[6-(4-fluoro-3-methyl-phenyl)pyrrolo[3,2-b]pyridin-1-yl]ethanone from GluN1a/GluN2B receptor in rat cortex membranes measured after 2 hrs by liquid scintillation counting method; format: cell membranes
Procedure, shortened: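 Rat adult cortex was homogenized in 50 mM Tris pH 7.4, and membranes were washed by centrifugation. Membranes were incubated with the [3H] pyrrolopyridine tracer and test compound for 2 h at room temperature with shaking. Non-specific binding was defined with 10 µM CP-101,606. Bound tracer was separated by filtration on PEI-soaked GF/B filters and counted by liquid scintillation. Ki was obtained from a competition fit using tracer Kd; three independent runs in duplicate.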

[9] = Ex vivo receptor occupancy at GluN2B in po dosed Sprague-Dawley rat assessed as 3-[3H] 1-(azetidin-1-yl)-2-[6-(4-fluoro-3-methyl-phenyl)pyrrolo[3,2-b]pyridin-1-yl]-ethanone labelling measured after 60 mins by autoradiography; format: functional, organism-based
Procedure, shortened: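 Oral dosing at 8 dose levels in 20% HP-β-CD; 3 rats per group. GluN2B occupancy in hippocampus measured 60 min post dose by ex vivo radiotracer autoradiography and calculated versus naïve controls, mean ± SEM. Plasma concentrations paired with occupancy to derive EC50 and dose ED50.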

[10] = Solubility of compound in phosphate buffer at pH 7 measured after 3 days; format: physicochemical; conditions: time 3 day
Procedure, shortened: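 Solubility in aqueous buffer at pH 2 and pH 7, and in simulated gastric and intestinal fluids.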

[11] = Intrinsic clearance in human liver microsomes at 1 uM after 5 to 60 mins in presence of NADPH by LC-MS/MS analysis; format: ADME, Microsome; conditions: time 5-60 min, read-out: CLH
[12] = molecular target: T1, Aryl hydrocarbon receptor (Homo sapiens, UniProt P35869); experiment: Activation of human AHR expressed in human 1A2-DRE cells assessed as induction of CYP1A by luciferase reporter gene assay relative to control; format: ADME, cell-based
T1 sequence (P35869 whole entry): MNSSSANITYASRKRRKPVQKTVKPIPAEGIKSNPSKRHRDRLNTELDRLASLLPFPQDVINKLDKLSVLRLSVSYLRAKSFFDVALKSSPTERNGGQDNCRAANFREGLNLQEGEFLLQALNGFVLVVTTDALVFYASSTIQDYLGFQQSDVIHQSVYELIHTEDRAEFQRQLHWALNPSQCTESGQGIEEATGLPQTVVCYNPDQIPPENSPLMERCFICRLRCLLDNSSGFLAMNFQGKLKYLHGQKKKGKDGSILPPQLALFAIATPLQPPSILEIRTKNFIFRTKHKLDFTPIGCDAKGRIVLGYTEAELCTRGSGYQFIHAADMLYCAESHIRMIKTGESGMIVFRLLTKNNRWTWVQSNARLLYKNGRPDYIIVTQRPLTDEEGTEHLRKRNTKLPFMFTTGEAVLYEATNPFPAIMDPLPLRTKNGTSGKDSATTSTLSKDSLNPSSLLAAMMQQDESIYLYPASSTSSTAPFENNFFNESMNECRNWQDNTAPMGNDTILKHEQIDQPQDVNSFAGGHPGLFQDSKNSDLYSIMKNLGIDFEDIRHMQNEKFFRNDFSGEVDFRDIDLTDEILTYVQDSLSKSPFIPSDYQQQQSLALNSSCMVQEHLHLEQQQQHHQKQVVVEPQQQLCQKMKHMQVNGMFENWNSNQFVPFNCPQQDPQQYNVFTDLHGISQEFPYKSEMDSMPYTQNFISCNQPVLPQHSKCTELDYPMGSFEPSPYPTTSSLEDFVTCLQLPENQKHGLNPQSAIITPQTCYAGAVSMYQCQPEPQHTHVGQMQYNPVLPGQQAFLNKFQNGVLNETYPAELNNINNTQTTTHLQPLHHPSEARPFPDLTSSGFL
Procedure, shortened: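 Luciferase reporter lines were used. DPX2 is HepG2 carrying human PXR plus a CYP3A4 promoter-luciferase construct. 1A2-DRE carries human AhR plus a CYP1A2 promoter with 3 DRE copies. Luminescence was read with ONE-Glo. Activation was expressed relative to rifampicin (PXR) or omeprazole (AhR).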

[13] = Drug level in Sprague-Dawley rat brain cerebellum at 0.03 mg/kg, iv after 60 min by LC-MS/MS analysis; format: ADME, organism-based; conditions: read-out: Drug uptake
Procedure, shortened: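 Single i.v. dose of 0.03 mg/kg in 50% (w/v) PEG/water, pH 7.4; rats n=3 per group, killed at 5, 10, 30, 60 and 120 min. Cerebellum, cortex, striatum and hippocampus dissected, weighed and homogenized; drug quantified by LC-MS/MS and normalized to tissue weight. P<0.05 taken as significant versus cerebellum.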

[14] = Tmax in monkey at 0.5 mg/kg, po by LC-MS/MS analysis; format: ADME, organism-based, Macaca mulatta; conditions: rhesus monkey, in vivo
[15] = Cmax in Sprague-Dawley rat at 500 mg/kg, po administered via gavage after 24 hrs using HPMC formulation by LC-MS/MS analysis; format: ADME, organism-based; set-up: route oral, time 24 hrs, dose 500 mg/kg; conditions: in vivo
Procedure, shortened: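 Single oral gavage dose to male Sprague Dawley rats, 3 per dose level. Vehicles were a standard suspension in 5% HPMC (125, 250, 500 or 1000 mg/kg) or a nanosuspension (API:polymer 4:1), with stock diluted in vehicle on the day of dosing (100, 250 or 500 mg/kg). Blood was sampled at time points from 0.5 to 24 h.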

[16] = Half life in monkey at 0.1 mg/kg, iv by LC-MS/MS analysis; format: ADME, organism-based, Macaca mulatta; conditions: rhesus monkey, in vivo
[17] = Rattus norvegicus, Sprague-Dawley, po, 1 h, time 60 min

Cn1c(=O)n(CC(=O)N2CCC2)c2cc(-c3ccc(C(F)(F)F)s3)cnc21
clearance [1]: 30 mL/min/kg | AUC(0-inf) [2]: 126 ng·h/mL | fraction unbound at 6 h, 0.5 µM [3]: 0.046 | half-life [4]: 0.8 h | Activity [5]: Toxic | half-life [6]: 1 h | AUC(0-t) [7]: 22300 ng·h/mL | Ki [8]: 16 nM | EC50 ([9]; Rattus norvegicus, Sprague-Dawley): 0.407 µg/mL (≈ 1.03 µM) | ED50 [9, 17]: 0.86 mg/kg | ED70 [9, 17]: 1.44 mg/kg | EC70 ([9]; time 60 min, 1 h): 0.716 µg/mL (≈ 1.81 µM) | fEC70 ([9]; time 60 min, 1 h): 40 ng/mL | solubility at 72 h [10]: < 4 µM | microsomal CLint at 1 µM [11]: 5.4 µL/min/mg | Activity [12]: < 20% | concentration at 1 h [13]: 11.9 ng/mL | Tmax [14]: 1 h | Cmax [15]: 6140 ng/mL | half-life [16]: 1.1 h

Source: ChEMBL document CHEMBL4725355, “Design, Synthesis, and Preclinical Evaluation of 3-Methyl-6-(5-thiophenyl)-1,3-dihydro-imidazo[4,5-b]pyridin-2-ones as Selective GluN2B Negative Allosteric Modulators for the Treatment of Mood Disorders” (J Med Chem, 2020)
